In ChEMBL document CHEMBL4513216, “Probing the Open Global Health Chemical Diversity Library for Multistage-Active Starting Points for Next-Generation Antimalarials” (ACS Infect Dis, 2020) one finds cytotoxicity data, which are given here for 97 molecules.

The structures appear in SMILES notation.

The nature of this data set: Toxicity liver stage against HepG2, at 10uM. It is filed as cell-based. Set-up: test concentration 10 uM, cell line HepG2-A16-CD81EGFP. Particulars: human, HepG2-A16-CD81EGFP cells; read-out: INHIBITION
In a few lines: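 Uninfected HepG2-A16-CD81EGFP cells, 3 × 10^3 per well, 1536-well, plated on prespotted compound at 10 μM final, parasite-free screening media added to match infected plates; puromycin 10 μM positive, DMSO 0.5% negative; run in parallel with 48 h PbLuc assay at 37 °C, 5% CO2; viability by CellTiter-Glo luminescence, normalized to controls.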
On to `CCc1nnc2n1CCN(C(=O)c1ccc3c(c1)nnn3C)C2`, for which the cytotoxicity at 10 µM was -4.68%.

Turning to `Cn1cc(CN(Cc2ccccn2)Cc2ccccc2Cl)cn1`, the cytotoxicity at 10 µM was -2.48%.

With `CCCOc1cc(C)ccc1NC(=O)NCCC(=O)N(C)C`, the cytotoxicity at 10 µM is -13.9%.

Consider `O=C(NCc1ccc(CN2CCCC2)cc1)NC1(CO)CCCC1`, for which the cytotoxicity at 10 µM was -63.4%.

For the molecule `CC(Cn1cccn1)NCc1nc(-c2ccsc2)no1` (configuration not stated), the cytotoxicity at 10 µM was -8.42%.

Consider `CS(=O)(=O)c1cc(S(N)(=O)=O)ccc1NCC1CCCO1` (configuration not stated), for which the cytotoxicity at 10 µM amounted to 6.26%.

Regarding `Cc1ccc(S(=O)(=O)Nc2ccc(-n3ccnc3C)nc2)cc1N(C)C`, the cytotoxicity at 10 µM was -3.78%.

As for `O=C(C1NCCc2[nH]cnc21)N1CCC2(CC1)CNc1ccccc12` (configuration not stated), the cytotoxicity at 10 µM came to 1.04%.

Turning to `CCc1cc2c(N3CCCC(c4cc(C(N)=O)[nH]n4)C3)ncnc2s1` (configuration not stated), the cytotoxicity at 10 µM was 3.25%.

On to `COc1ccccc1OCC(=O)NS(=O)(=O)c1ccccc1Br`, for which the cytotoxicity at 10 µM is -9.8%.

For the molecule `Cn1ccnc1C(=O)NC[C@H]1OC[C@@H]2CCN(S(C)(=O)=O)C[C@@H]21`, the cytotoxicity at 10 µM was -101%.

On to `COCCn1c2c(ccc1=O)CC(NS(C)(=O)=O)CC2` (configuration not stated), for which the cytotoxicity at 10 µM came to 8.8%.

On to `COc1cc(CNC(=O)c2cc(Cl)ccc2F)ccn1`, for which the cytotoxicity at 10 µM is -2.69%.

On to `COCCOc1cccc(C(=O)N2CCCC(n3ccnc3C)C2)c1` (configuration not stated), for which the cytotoxicity at 10 µM is -12%.

`CCN(CCNS(=O)(=O)N1CCOCC1)C(=O)OC(C)(C)C`: the cytotoxicity at 10 µM was found to be 19.9%.

With `O=C(c1cnn[nH]1)N(Cc1ccncc1)CC1CCCO1` (configuration not stated), the cytotoxicity at 10 µM was 2.86%.

Take `Cc1ccc(-c2nnc(CNCCn3cc(C)cn3)o2)cc1`: the cytotoxicity at 10 µM was -12.1%.

Regarding `c1cc(N2CCCCC2)ccc1-c1noc(CN2CCOCC2)n1`, the cytotoxicity at 10 µM was -1.59%.

On to `CCCN(Cc1nccn1C)C(=O)c1cc(C(C)C)on1`, for which the cytotoxicity at 10 µM came out at 4.24%.

Turning to `COCCNC(=O)c1cnc(N(C)C)nc1C`, the cytotoxicity at 10 µM was -5.33%.

Regarding `Cc1ncnc2c1CCN(Cc1ccc3c(c1)OCO3)CC2`, the cytotoxicity at 10 µM was -9.23%.

For `COCc1ccc(C(=O)N2CCc3c(ncnc3N3CCOCC3)C2)o1`, the cytotoxicity at 10 µM was -2.17%.

For the molecule `CCC1CN(CC(=O)N2CCCC2)CCN1CCOC` (configuration not stated), the cytotoxicity at 10 µM was -4.22%.

For the molecule `COc1ccsc1C(=O)NCCN1CCOCC1`, the cytotoxicity at 10 µM stood at 6.57%.

In the case of `CN(Cc1ccccc1)C(=O)Cn1nc(N2CCSCC2)ccc1=O`, the cytotoxicity at 10 µM came to 0.585%.

Turning to `CC1(Cc2cccnc2)NCCc2[nH]cnc21` (configuration not stated), the cytotoxicity at 10 µM turned out to be 12.1%.

For the molecule `O=C(NCCN1CCC(c2cccs2)CC1)c1ccccc1C(F)(F)F`, the cytotoxicity at 10 µM was -20.2%.

As to `Cc1cccnc1CNCC1(O)CCCN(CC2CCCCC2)C1=O` (configuration not stated), the cytotoxicity at 10 µM is -2.37%.

As to `Cc1ccc(OC2(C(=O)O)CCN(C(=O)c3ccoc3C)CC2)cn1`, the cytotoxicity at 10 µM is -1.56%.

For `Cn1cnc2c1C(C(=O)N1CCCC1)N(CC1CC1)CC2` (configuration not stated), the cytotoxicity at 10 µM was found to be 6.37%.

For the molecule `Cc1cc(-c2cnc(C)nc2CN(C)C(=O)c2ccccn2)on1`, the cytotoxicity at 10 µM was found to be 7.95%.

For `CS(=O)(=O)N1CC(c2nc[nH]n2)c2cc(C(=O)NC3CCCC3)ccc21` (configuration not stated), the cytotoxicity at 10 µM is -131%.

As for `OCCC1(NCc2ccc(-n3cccn3)cc2)CCOCC1`, the cytotoxicity at 10 µM was -146%.

In the case of `CCCN1CCCC1Cn1nc(C)cc1C` (configuration not stated), the cytotoxicity at 10 µM was -7.72%.

Turning to `O=C(c1cccc(F)c1)N1C[C@H]2CN(Cc3ccccn3)C[C@H]2C1`, the cytotoxicity at 10 µM was -1.92%.

For the molecule `c1cnc(N2CCC3(CCN(CC4CCOCC4)CC3)C2)nc1`, the cytotoxicity at 10 µM is 1.29%.

Turning to `Cc1cc(-n2cncn2)ccc1C(=O)N(C)CC(F)(F)C(F)(F)F`, the cytotoxicity at 10 µM was -10.3%.

For `COCCN1CCC(CN(CC2CCCO2)C(=O)Cc2cccs2)CC1` (configuration not stated), the cytotoxicity at 10 µM is -0.894%.

Regarding `Cc1cccc(C(=O)N2CCC3(CCN(c4cnn(C)c4)C3=O)C2)n1` (configuration not stated), the cytotoxicity at 10 µM was 5.05%.

Turning to `CC1CCC(NS(=O)(=O)CC(=O)Nc2ccccc2N2CCCC2)CC1` (configuration not stated), the cytotoxicity at 10 µM amounted to 3.75%.

With `CCC(C)n1c(SCC(=O)N2CCOCC2)nc2cc(C)[nH]c2c1=O` (configuration not stated), the cytotoxicity at 10 µM is 7.94%.

In the case of `C[C@H]1C[C@@H]2CCN(C(=O)c3ccncn3)C[C@H]2O1`, the cytotoxicity at 10 µM was -18.4%.

Take `CC1c2ncc(COCC3CC3)n2CCN1C(=O)c1ccnn1C` (configuration not stated): the cytotoxicity at 10 µM was 4.68%.

Regarding `Cn1ncc2c1C(COCC1CC1)CN(Cc1ccc(F)cc1)C2` (configuration not stated), the cytotoxicity at 10 µM is 1.23%.

As for `O=C(CCC1CCCO1)NS(=O)(=O)c1ccc(Cl)cc1` (configuration not stated), the cytotoxicity at 10 µM is -9.36%.

Turning to `CCC(Nc1nc(C)nc2onc(C)c12)c1cccs1` (configuration not stated), the cytotoxicity at 10 µM stood at 52.4%.

Turning to `CN(C(=O)c1ccc(S(=O)(=O)NC(C)(C)C)cc1)C1(C#N)CCC1`, the cytotoxicity at 10 µM was found to be 3.07%.

On to `O=C(NC1CCN(Cc2cccc3c2OCCO3)CC1)c1cccs1`, for which the cytotoxicity at 10 µM was -4.71%.

As to `O=C(CN(CC(O)c1ccc(F)cc1)C1CC1)NC1CCOCC1` (configuration not stated), the cytotoxicity at 10 µM was found to be 0.0428%.

On to `CC(=O)N1CCCC1c1cccc(Cc2ccc(F)cc2)n1` (configuration not stated), for which the cytotoxicity at 10 µM was -1.98%.

With `CN(c1ccc(F)c(F)c1)S(=O)(=O)c1cc(C(=O)O)cs1`, the cytotoxicity at 10 µM is -4.89%.

For `COCCC1COC2(CCN(C(=O)c3cccnc3)CC2)C1` (configuration not stated), the cytotoxicity at 10 µM was -72.4%.

Consider `CC(=O)N1CCOC(c2c(C(=O)O)sc3ccccc23)C1` (configuration not stated), for which the cytotoxicity at 10 µM was found to be 5.76%.

As to `CNS(=O)(=O)C1CCN(c2cc(C(C)C)nc(C(C)C)n2)C1` (configuration not stated), the cytotoxicity at 10 µM is -3.33%.

Regarding `Cc1cccc(-c2noc(CN3CCc4nn(C)c(=O)cc4C3)n2)c1`, the cytotoxicity at 10 µM was 5.15%.

Turning to `COCCCC1CCCCN1Cc1cn2cc(C)ccc2n1` (configuration not stated), the cytotoxicity at 10 µM is 3.21%.

With `CCCc1nc(CN(CC)Cc2ccoc2)no1`, the cytotoxicity at 10 µM is -2.52%.

With `CC(C)N1CCC(c2n[nH]cc2-c2ccnc(N)c2)C1` (configuration not stated), the cytotoxicity at 10 µM was found to be 2.16%.

With `CCCc1noc(CCC(=O)N2CCCC2c2ccc(OC)cc2)n1` (configuration not stated), the cytotoxicity at 10 µM is -0.403%.

With `COc1ncc(C2(O)CCN(Cc3c(F)cccc3F)CC2)c(OC)n1`, the cytotoxicity at 10 µM came out at 5.29%.

For `CSC(C)CCN1CCC(n2cc(C3CCCCC3)nn2)CC1` (configuration not stated), the cytotoxicity at 10 µM is -1.39%.

For `Cc1cc(C)n(Cc2ccc(-c3noc(C(=O)NC[C@@H](C)O)n3)cc2)n1`, the cytotoxicity at 10 µM is -9.62%.

For the molecule `Cc1cnnn1Cc1ncn2c1CN(Cc1cccs1)CCC2`, the cytotoxicity at 10 µM was 3.58%.

`CCC1c2ccsc2CCN1C(=O)NCc1ccc(C)nc1` (configuration not stated): the cytotoxicity at 10 µM was -3.75%.

With `CN(C)c1cc(C(=O)N2CCCCC2CNS(C)(=O)=O)ccn1` (configuration not stated), the cytotoxicity at 10 µM was -16%.

With `CNC(=O)Cc1n[nH]c(-c2cncc(Br)c2)n1`, the cytotoxicity at 10 µM was -4.97%.

Regarding `COCCCNC(=O)c1cn(C(C)(C)C)c2ncccc12`, the cytotoxicity at 10 µM amounted to 0.0915%.

As for `Cc1cc(N2CCN(C(=O)c3cnn(C(C)C)c3)CC2)cc(C)n1`, the cytotoxicity at 10 µM was -15.2%.

Consider `c1ccc(CN2CCC(NCCSc3cnn[nH]3)CC2)cc1`, for which the cytotoxicity at 10 µM was -5.16%.

Consider `COCC(NC(=O)c1cn2ccsc2n1)c1ccnn1C` (configuration not stated), for which the cytotoxicity at 10 µM is -47.8%.

For the molecule `Cc1noc(C)c1CN1C[C@@H]2COC[C@@H](C(=O)N3CCCO3)[C@@H]2C1`, the cytotoxicity at 10 µM was -69.9%.

As for `CCc1nc(CN2CCCN(C(=O)CCCOC)CC2)cs1`, the cytotoxicity at 10 µM is -14.4%.

In the case of `O=C(CCc1ccccc1)NC1CCC2(CCC(=O)N2)CC1` (configuration not stated), the cytotoxicity at 10 µM is 1.35%.

`CCN(Cc1ccc2c(c1)OCCO2)C(=O)NCc1nc(C)cs1`: the cytotoxicity at 10 µM stood at 1.47%.

In the case of `CC(C)n1ccc(=O)nc1SC1CCN(c2ccccc2F)C1=O` (configuration not stated), the cytotoxicity at 10 µM was found to be 11.8%.

As to `COCC(O)CN1CCC(NC(=O)c2ccccc2Cl)CC1` (configuration not stated), the cytotoxicity at 10 µM is -4.87%.

Consider `O=C([C@H]1CCS(=O)(=O)[C@@H]2CN(Cc3ccc(F)cc3)C[C@H]12)N1CCCC1`, for which the cytotoxicity at 10 µM amounted to 2.96%.

Regarding `C1CCC(OCCN2CCN(CCOC3CCCCC3)CC2)CC1`, the cytotoxicity at 10 µM is -0.434%.

Consider `CN(CCS(=O)(=O)c1cc(Cl)ccc1Cl)CC(=O)Nc1ccc(F)cc1`, for which the cytotoxicity at 10 µM is 8.9%.

`COCCN1C(=O)CC[C@@H]2[C@@H]1CCN2Cc1c(C)noc1C`: the cytotoxicity at 10 µM worked out at 6.57%.

As for `O=C(c1ccc(F)cc1Cl)N1CCn2c(nnc2C(F)(F)F)C1`, the cytotoxicity at 10 µM is -6.7%.

In the case of `CC(C)CCC(=O)N1CCC(c2nnc(CN(C)CCO)n2C)CC1`, the cytotoxicity at 10 µM was found to be 0.832%.

Take `CCN(CC)CC1CN(CCc2ccccc2)Cc2nccn2C1` (configuration not stated): the cytotoxicity at 10 µM was -9.61%.

Turning to `COCCCSc1ccc(NCc2cscn2)cc1`, the cytotoxicity at 10 µM amounted to 6.43%.

Take `CS(=O)(=O)N1CC[C@H]2C[C@@H](C(=O)N3CCOCC3)O[C@@H]2C1`: the cytotoxicity at 10 µM amounted to 2.28%.

Consider `O=C(c1cccnc1N1CCCCC1)N1CCCC(n2cccn2)C1` (configuration not stated), for which the cytotoxicity at 10 µM is -0.438%.

For the molecule `CC(C)c1noc(-c2ccc(N(C)C3CCOCC3)nc2)n1`, the cytotoxicity at 10 µM is -17.6%.

As for `CCN(Cc1cccc(C(=O)Nc2cn(C)nn2)c1)[C@H]1COC[C@@H]1O`, the cytotoxicity at 10 µM is -2.77%.

Turning to `CCc1nc(NS(=O)(=O)c2cccc(F)c2C)no1`, the cytotoxicity at 10 µM was determined as 5.18%.

With `CN1CCC(NC(=O)Nc2cnn(-c3ccccc3Cl)c2)CC1`, the cytotoxicity at 10 µM was -5.5%.

With `CS(=O)(=O)NCCNC(=O)Cc1ccc(Br)s1`, the cytotoxicity at 10 µM was -7.21%.

As for `Cc1nc(CC(=O)N2CCn3c(nnc3C(C)C)C2)cs1`, the cytotoxicity at 10 µM is -12.3%.

Regarding `CN1CCN(c2ncc3c(=O)n(Cc4ccco4)ccc3n2)CC1`, the cytotoxicity at 10 µM was -15.1%.

As for `CC(=O)Nc1ccc2nc(-c3nccn3C[C@@H]3CCCO3)ccc2c1`, the cytotoxicity at 10 µM is -8.18%.

Turning to `Cc1noc(C)c1CNCC1Cn2nncc2CO1` (configuration not stated), the cytotoxicity at 10 µM is -101%.

As for `COC(=O)CCC(=O)N(Cc1ccc2cc[nH]c2c1)C1CC1`, the cytotoxicity at 10 µM is -3.4%.

Take `CC(C)N(C)C[C@H]1C[C@@H]2CN(Cc3ccco3)C[C@@H]2O1`: the cytotoxicity at 10 µM is -4.22%.
